Results published in article PMC3518307 (Bioorganic & medicinal chemistry letters, 2012).
pIC50: −log10 of the molar value.

Key:
[1] = molecular target: reverse transcriptase from HIV-1 (Human immunodeficiency virus type 1 group M subtype B, UniProt P04585); experiment: Single point assay of HIV-RT activity; format: biochemical; conditions: mono-intercalators
[2] = molecular target: telomerase (Homo sapiens, UniProt O14746); experiment: Telomerase inhibition assay using partially purified telomerase; format: biochemical
Sequence of telomerase (O14746 whole entry): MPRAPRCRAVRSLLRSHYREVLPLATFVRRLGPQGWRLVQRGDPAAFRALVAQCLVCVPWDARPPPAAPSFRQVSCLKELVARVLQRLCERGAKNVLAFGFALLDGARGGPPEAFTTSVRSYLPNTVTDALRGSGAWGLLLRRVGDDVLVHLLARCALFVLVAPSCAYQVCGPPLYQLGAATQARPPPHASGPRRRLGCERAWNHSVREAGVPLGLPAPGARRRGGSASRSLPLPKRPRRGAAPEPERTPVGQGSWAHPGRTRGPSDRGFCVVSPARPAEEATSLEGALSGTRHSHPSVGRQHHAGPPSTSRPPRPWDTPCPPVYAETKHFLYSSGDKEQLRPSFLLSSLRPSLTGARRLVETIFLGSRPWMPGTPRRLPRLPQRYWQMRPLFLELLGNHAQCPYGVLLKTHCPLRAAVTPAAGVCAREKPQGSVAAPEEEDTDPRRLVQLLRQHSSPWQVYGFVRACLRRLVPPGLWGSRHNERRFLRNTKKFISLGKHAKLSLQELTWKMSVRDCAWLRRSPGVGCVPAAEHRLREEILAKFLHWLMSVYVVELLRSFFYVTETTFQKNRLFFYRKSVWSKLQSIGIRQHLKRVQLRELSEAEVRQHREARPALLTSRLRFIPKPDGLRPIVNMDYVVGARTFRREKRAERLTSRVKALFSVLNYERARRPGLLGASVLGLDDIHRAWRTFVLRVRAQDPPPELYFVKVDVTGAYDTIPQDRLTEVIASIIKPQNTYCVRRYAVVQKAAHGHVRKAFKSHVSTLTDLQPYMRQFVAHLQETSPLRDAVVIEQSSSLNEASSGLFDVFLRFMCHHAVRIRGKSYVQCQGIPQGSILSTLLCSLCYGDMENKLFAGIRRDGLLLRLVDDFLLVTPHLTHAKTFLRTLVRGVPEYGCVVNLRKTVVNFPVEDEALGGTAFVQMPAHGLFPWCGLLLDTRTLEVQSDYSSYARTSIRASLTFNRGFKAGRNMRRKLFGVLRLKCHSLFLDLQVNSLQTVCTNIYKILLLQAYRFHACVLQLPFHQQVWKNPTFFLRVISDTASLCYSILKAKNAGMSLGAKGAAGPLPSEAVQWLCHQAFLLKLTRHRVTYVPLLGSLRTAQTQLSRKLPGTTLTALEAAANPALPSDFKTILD
Sequence of telomerase (O60832 whole entry partner): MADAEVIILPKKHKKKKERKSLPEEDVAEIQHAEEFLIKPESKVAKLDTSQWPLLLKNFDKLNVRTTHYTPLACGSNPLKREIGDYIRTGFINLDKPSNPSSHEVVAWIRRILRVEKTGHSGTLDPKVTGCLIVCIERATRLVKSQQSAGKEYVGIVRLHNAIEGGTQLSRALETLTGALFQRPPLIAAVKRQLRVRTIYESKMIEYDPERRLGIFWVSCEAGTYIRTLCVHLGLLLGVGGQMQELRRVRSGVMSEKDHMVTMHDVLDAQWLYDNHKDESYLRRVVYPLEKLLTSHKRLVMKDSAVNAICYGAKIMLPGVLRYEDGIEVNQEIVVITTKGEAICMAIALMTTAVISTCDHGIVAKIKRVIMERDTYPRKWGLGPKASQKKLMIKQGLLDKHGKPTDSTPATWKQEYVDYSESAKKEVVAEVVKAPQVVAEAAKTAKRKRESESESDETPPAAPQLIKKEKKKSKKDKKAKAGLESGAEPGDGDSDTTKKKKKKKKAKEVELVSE
Sequence of telomerase (Q9NPE3 whole entry partner): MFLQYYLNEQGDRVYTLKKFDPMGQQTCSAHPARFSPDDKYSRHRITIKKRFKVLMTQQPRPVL
Sequence of telomerase (Q9NX24 whole entry partner): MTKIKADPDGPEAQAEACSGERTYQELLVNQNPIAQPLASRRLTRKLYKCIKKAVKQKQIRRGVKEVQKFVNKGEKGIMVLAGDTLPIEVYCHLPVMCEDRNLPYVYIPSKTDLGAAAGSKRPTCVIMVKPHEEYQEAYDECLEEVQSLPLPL
Sequence of telomerase (Q9NY12 whole entry partner): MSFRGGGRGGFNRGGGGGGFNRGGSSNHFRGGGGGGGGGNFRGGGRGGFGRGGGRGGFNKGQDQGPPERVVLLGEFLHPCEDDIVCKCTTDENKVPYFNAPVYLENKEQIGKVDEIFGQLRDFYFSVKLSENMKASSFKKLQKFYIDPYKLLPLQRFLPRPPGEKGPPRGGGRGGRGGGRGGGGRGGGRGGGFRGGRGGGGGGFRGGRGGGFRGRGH
Sequence of telomerase (Q9BUR4 whole entry partner): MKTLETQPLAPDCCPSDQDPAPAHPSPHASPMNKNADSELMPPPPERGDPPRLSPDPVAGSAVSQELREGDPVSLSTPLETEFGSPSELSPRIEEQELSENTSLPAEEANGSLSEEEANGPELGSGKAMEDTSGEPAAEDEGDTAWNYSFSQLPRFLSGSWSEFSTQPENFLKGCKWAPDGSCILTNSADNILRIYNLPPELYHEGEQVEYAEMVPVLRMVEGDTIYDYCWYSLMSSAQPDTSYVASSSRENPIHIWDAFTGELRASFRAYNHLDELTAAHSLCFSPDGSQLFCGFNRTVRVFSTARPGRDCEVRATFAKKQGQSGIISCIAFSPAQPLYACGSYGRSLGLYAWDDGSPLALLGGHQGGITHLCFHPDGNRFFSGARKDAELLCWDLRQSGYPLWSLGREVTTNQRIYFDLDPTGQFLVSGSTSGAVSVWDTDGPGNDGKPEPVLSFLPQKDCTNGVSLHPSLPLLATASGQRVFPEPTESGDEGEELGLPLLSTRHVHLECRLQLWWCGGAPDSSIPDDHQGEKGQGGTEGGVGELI
Method in brief: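 Partially purified telomerase, prepared by an adapted published procedure, used instead of the crude HeLa cell homogenate of the standard assay to limit extra nucleic acids that could bind bis-intercalators in the mix; IC50 from inhibition curves, with error values reported.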

Row | SMILES | IC50 estimates against reverse transcriptase [1] | pIC50 [2]
1 | COc1ccc2nc3cc(Cl)ccc3c(N)c2c1 [9-Amino-6-Chloro-2-Methoxy acridine] | No inhibition observed | –
2 | NCCCC[C@H](NC(=O)CCNC(=O)C(N)CN)C(N)=O (some centres unmarked) [compound 1] | – | 6.99
3 | O=C(O)c1ccc2cc3ccccc3cc2c1 [2-Anthracene carboxylic acid] | No inhibition observed | –
4 | O=C(O)c1cccc2cc3ccccc3cc12 [1-Anthracene carboxylic acid] | No inhibition observed | –
5 | O=C(O)c1c2ccccc2nc2ccccc12 [9-Acridine carboxylic acid] | No inhibition observed | –
